Shown are actives, neighbours in structure and some others; about 4.1% of the full set was active somewhere.
KCNQ1 pot = potentiators or activators of human KCNQ1 potassium channel | CHO-K1 KCNQ1, thallium flux FluxOR fluorescence; stronger effect = higher value | B-score at 10 µM | actives 0.35% (n = 310,000);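 active means fluorescence ratio B-score, a plate-corrected score, at least three library SD, with initial intensity B-score within 5 SD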
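Medium – assay buffer, equal DMSO in all wells · Material – CHO-K1 cell line with stable KCNQ1 potassium channel expression · Signal – kinetic FluxOR thallium fluorescence, 10-s 1-Hz baseline, 110-s post-stimulus read · Compound – single concentration per compound, DMSO matched to controls · Schedule – 37 °C overnight plating, 90-min dark dye load, 20-min compound pretreatment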
hERG protect = compounds protecting human hERG from proarrhythmic drug block. Q12809. CHO-hERG, FluxOR thallium flux, dofetilide IC70 present. activation (rescue from dofetilide block), less the hit threshold, % at 10 µM. actives 0.51% (n = 310,000);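 active means activation above the mean of controls blocked by dofetilide plus 5 SD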;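 further: thallium influx through hERG after potassium depolarization seen as dye fluorescence rise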
Cl transport mod = modulates chloride dependent transport by human KCC2; AID 1456; KCC2 cells, thallium flux FluoZin-2 fluorescence; B-score of Tl+ flux slope (higher = more flux/activation; lower = inhibition) at 10 µM; actives 2.2% (n = 190,000); Q9H2X9;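 active means thallium flux slope and its plate-corrected score both differing from the plate sample mean at a set confidence after two filtering rounds, in either direction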;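 further: slope of fluorescence scaled to starting intensity during 10 to 20 s after thallium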
KCNK3 block = human KCNK3 channel inhibition, primary screen; CHO-KCNK3 thallium flux, FluxOR fluorescence; stronger effect = lower value; B-score at 10 µM; actives 0.84% (n = 340,000);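 active means B-score under library mean minus 4 SD, starting fluorescence ratio at most library mean plus 5 SD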;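 further: more negative B-score means stronger inhibition of thallium flux through KCNK3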
KCNQ1 block = blocks the human KCNQ1 potassium channel. CHO-K1 KCNQ1, FluxOR thallium flux fluorescence; stronger effect = higher value. B-score at 10 µM. actives 1.3% (n = 310,000). P51787;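 active means compounds whose thallium flux B-score, printed positive for inhibition, exceeds three library SD while starting fluorescence stays within three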;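 further: channel opened by potassium depolarization with thallium stimulus after 20 min compound exposure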
KCNK9 inh = inhibitors of human KCNK9 two-pore domain potassium channel. Q9NPC2. HEK293 KCNK9, FluxOR thallium flux fluorescence; stronger effect = lower value. B-score at 10 µM. actives 1.2% (n = 310,000). AID 488922;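 active means ratio B-score over 3 SD below the library mean, with starting fluorescence within 5 SD of its mean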;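 further: negative B-score means less thallium flux so channel inhibition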
KCC2 secondary = confirmation of human KCC2 transport modulators; shares compounds with Cl transport mod; HEK293-KCC2, thallium flux, FluoZin2 fluorescence; stronger effect = higher value; normalised thallium flux (F/F0 slope) at 10 µM; actives 15% (n = 3,700); AID 1713;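 active means thallium flux slope above the same plate's solvent-only control mean plus 3 SD; inconclusive means the two replicate wells disagree; inactive means no significant difference from solvent-only control wells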
KCC2 bumet counter = thallium flux despite bumetanide block in KCC2 cells, secondary assay 3; HEK293-KCC2 + bumetanide/ouabain, thallium flux FluoZin2; stronger effect = higher value; actives 49% (n = 3,700); shares compounds with Cl transport mod; normalized thallium flux at 10 µM;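 active means thallium entry rate above the same plate's blocked-transporter control wells by more than 3 SD; inconclusive means the two repeat wells disagree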;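 further: raw slope of fluorescence over initial fluorescence between 10 and 20 s after thallium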
KCC2 secondary2 = confirmation of human KCC2 transport modulators. shares compounds with Cl transport mod. HEK293-KCC2, thallium flux FluoZin2 fluorescence; actives lie on both sides; F/F0 rise rate, 10–20 s post-thallium. normalized thallium flux at 10 µM. actives 23% (n = 3,700). AID 1715;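 active means thallium flux slope more than 3 SD above or below the plate's solvent-only control mean, mostly below; inconclusive means the two repeat wells disagreed; inactive means no significant shift from solvent-only controls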;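 further: raw slope with 0.1% DMSO as baseline and bumetanide as block control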
HEK293 Tl flux = counter-screen for KCC2 modulators: effect in parental HEK293 cells; shares compounds with Cl transport mod; thallium flux rate (normalised fluorescence) at 10 µM; thallium flux FluoZin2, ouabain; baseline-ratio fluorescence slope, 10–20 s after thallium; actives 46% (n = 3,700);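 active means thallium flux rate significantly above the same plate's solvent-only control wells, beyond their mean plus 3 SD; inconclusive means the two replicate wells gave conflicting results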
KCC2 retest ouab = confirmation of human KCC2 modulators with ouabain; shares compounds with Cl transport mod; HEK293-KCC2, thallium flux FluoZin2 fluorescence; bidirectional: low = inhibitor, high = activator; raw Tl+ flux slope (below DMSO = inhibition, above = activation) at 10 µM; actives 48% (n = 3,700); AID 1717;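 active means thallium flux slope beyond 3 SD from same-plate DMSO control mean in most replicates, usually higher, sometimes lower; inconclusive means repeat tests gave conflicting results; inactive means no significant difference from controls in most replicates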;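 further: slope of initial-normalized fluorescence between seconds 10 and 20 after thallium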
HEK counter2 = counter-screen for KCC2 modulators: effect in parental HEK293 cells. shares compounds with Cl transport mod. AID 1718. thallium flux slope at 10 µM. thallium flux FluoZin-2 fluorescence slope. actives 33% (n = 3,700);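 active means thallium flux slope above the same plate's solvent-control mean plus 3 SD in both duplicate wells; inconclusive means duplicate wells that disagreed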;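 further: run without ouabain in cells lacking the KCC2 cotransporter; slope of fluorescence scaled to its starting value between 10 and 20 s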
An asterisk follows results filed as active; i = inactive; ? = inconclusive; . = not tested or not shown.

SMILES	KCNQ1 pot	hERG protect	Cl transport mod	KCNK3 block	KCNQ1 block	KCNK9 inh	KCC2 secondary	KCC2 bumet counter	KCC2 secondary2	HEK293 Tl flux	KCC2 retest ouab	HEK counter2
O=C(CCCC(=O)N1CCCC1)N1CCCC1	i	-8.3	.	i	i	i	.	.	.	.	.	.
O=C(CSc1nnc(C2CC2)n1Cc1ccccc1)c1cc2ccccc2o1	i	-7.8	-3.84*	i	i	i	0.0066	?	0.0239*	0.0069	?	0.00938
CS(=O)(=O)N1CCN(c2ccc(NC(=S)NC(=O)c3cccs3)cc2)CC1	i	-20.3	.	i	i	i	.	.	.	.	.	.
O=C(NCCc1ccccc1)C(=O)NCC1CCCO1 (stereo not drawn)	i	-0.4	.	i	i	i	0.011	0.0082*	0.0358	0.00803	0.0225	0.0119*
COc1cccc(NC(=S)NN=C2CCCCCC2)c1	i	-12.2	39*	i	i	i	0.0185*	0.0996*	?	0.0409*	0.0499*	0.0174*
CCOC(=O)CNC(=O)CN1CCCN(S(=O)(=O)c2ccc(Br)s2)CC1	.	.	0.762	i	.	.	.	.	.	.	.	.
Cc1ccc(C(=O)CCC2CCCCC2=O)cc1 (stereo not drawn)	i	-1.6	.	i	i	i	0.00582	0.0119*	0.0308	0.00746	?	0.0105
CSCC(=O)N1CCCC(CNC(=O)c2ccc(-c3ccccc3)cc2)C1 (stereo not drawn)	i	-13.0	-6.35*	i	i	i	0.00841	0.00605	0.0296*	0.00394	0.0155*	0.0107
CC(/C=C/C=C/c1ccccc1)=N/NC(=O)CNc1ccccc1C	i	-7.5	1.03	i	i	i	.	.	.	.	.	.
O=C(CSc1nc2ccccc2[nH]1)N1CCN(C(=O)c2ccco2)CC1	i	-11.9	-0.0199	i	i	i	.	.	.	.	.	.
CN(C)S(=O)(=O)c1cccc(C(=O)Nc2ccccc2)c1	i	-1.9	-0.696	i	i	i	.	.	.	.	.	.
CCOc1ccc(CCNc2nc3ccccc3n3c(C)nnc23)cc1OCC	i	-7.8	.	i	i	i	.	.	.	.	.	.
CCN(CC)c1ccc(NC(=S)NC(=O)c2ccco2)cc1	35*	52.9*	69.4*	i	i	i	0.0431*	0.171*	?	?	0.115*	?
Cc1ccnc(NC(=O)c2ccc(Cl)s2)c1	i	-7.2	.	i	i	i	.	.	.	.	.	.
COc1cc(-c2nnn(CC(=O)NC3CCS(=O)(=O)C3)n2)ccc1OCc1ccccc1 (stereo not drawn)	i	-5.5	-2.08	i	i	i	.	.	.	.	.	.
O=C1C2C3C=CC(CC3)C2C(=O)N1/N=C/c1c(O)ccc2ccccc12 (stereo not drawn)	i	-8.2	3.3*	i	i	i	0.00905	0.006	0.0313	0.00772	0.022	0.0105
C=CCOc1ccc(C2C(C(=O)c3cccs3)=C(O)C(=O)N2c2nnc(C)s2)cc1 (stereo not drawn)	i	-31.8	0.51	i	i	i	.	.	.	.	.	.
C=CCN(c1ccccc1)S(=O)(=O)c1ccc2c(c1)NC(=O)C(C)S2 (stereo not drawn)	i	-2.4	.	i	i	i	.	.	.	.	.	.
C=CCn1c(Cc2cccs2)nnc1SC/C=C/c1ccccc1	i	-14.6	-3.99*	i	i	i	0.00514	?	?	0.0053*	0.014*	0.00848*
CCCCOc1ccc(Cc2c(COCC)[nH]c(=S)[nH]c2=O)cc1	i	-3.3	14.7*	i	i	i	?	0.0994*	0.0427*	0.0261*	0.0529*	0.0283*
CC1CCC/C(=N\NC(=O)COc2ccccc2Cl)C1 (stereo not drawn)	i	-2.5	-0.00645	i	i	i	.	.	.	.	.	.
Cc1[nH]c(=O)c(C#N)c2c1CCCC2	i	-7.5	-0.0337	i	i	i	.	.	.	.	.	.
O=C(N/C(=C/c1ccc(F)cc1)C(=O)N1CCOCC1)c1ccccc1	i	-1.7	.	i	i	i	.	.	.	.	.	.
Cc1cc(NC(=O)CCC(=O)N(Cc2ccco2)C2(C(=O)NC3CCCCC3)CCN(C)CC2)no1	i	-9.6	-5.88*	i	i	i	0.0056	0.00491	0.0331	0.00728	0.0189	0.0113
COc1ccc(/C=C2\CCCc3c2nc2ccccc2c3C(=O)O)cc1OC	i	-24.9	i	.	i	i	.	.	.	.	.	.
O=S(=O)(c1cc(Cl)ccc1Cl)N1CCNCC1	i	-4.5	.	i	i	i	.	.	.	.	.	.
Cc1nc(C(=O)NNC(=O)c2ccccc2)c(C(F)(F)F)o1	i	-6.6	4.19*	i	i	i	0.00575	0.00654*	?	0.00869*	0.0193	0.00996
O=S(=O)(NC(=S)NC1CCCCC1)c1ccc(Br)cc1	i	3.6	10.6*	i	i	i	0.0118*	0.0282*	0.0311	0.0228*	0.0329*	0.0119*
CCOC(=O)c1cnc(-c2ccccc2)[nH]c1=O	i	-3.5	-3.61	i	i	i	.	.	.	.	.	.
CCOC(=O)n1c(O)c(N=NC(N)=S)c2cc(C)ccc21	i	-10.8	17.8*	i	i	i	0.0159	0.0384*	?	0.0143*	0.0311*	0.0163*
